From ChEMBL document CHEMBL3352503, “An investigation of in vitro cytotoxicity and apoptotic potential of aromatic diselenides” (Bioorg Med Chem Lett, 2014) come the findings set out here.

A short description of assay [1]: Cytotoxicity against human HL60 cells after 48 hrs by MTT assay. To be noted: HL-60, 48 h. Format: functional, cell-based. The method in brief: (§1)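 Cells grown at 37°C, 5% CO2 with 10% heat-inactivated FBS, penicillin, streptomycin and L-glutamine: HL-60 (suspension) in RPMI-1640, PC-3 in MEM. Seeded 6000 cells/well, exposed 48 h to a range of concentrations (DMSO vehicle, final below 1%). MTT (2.5 mg/mL) added for 4 h, formazan dissolved in DMSO, OD at 540 nm (ref. 620 nm); growth vs untreated cells.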
(Tetrazolium dyes change colour on reduction, which living cells bring about.)

Assay [2] can be described thus: Cytotoxicity against human 786-O cells after 48 hrs by MTT assay. Format: functional, cell-based. The following applies: 786-0, 48 h.
The test system of the next assay is HT-29. Kind of assay: Cytotoxicity against human HT-29 cells after 48 hrs by MTT assay. The following applies: HT-29, 48 h. The class given is functional, cell-based.
Assay [3] in a line: Cytotoxicity against human PC3 cells after 48 hrs by MTT assay. Format: functional, cell-based. To be noted: PC-3, 48 h. The method in brief: as §1
A short description of assay [4]: Cytotoxicity against human OVCAR5 cells after 48 hrs by MTT assay. Format: functional, cell-based. The following applies: OVCAR-5, 48 h.
The nature of assay [5]: Cell cycle arrest in human HL60 cells assessed as accumulation at G1 phase at 20 uM after 24 hrs by propidium iodide staining-based flow cytometry (reference value: 50.80%). To be noted: HL-60. The class given is functional. (Flow cytometry measures light scatter and fluorescence of single cells or particles in a stream.)
For assay [6], the system named is HL-60. Kind of assay: Induction of apoptosis in human HL60 cells assessed as loss of mitochondrial membrane potential at 20 uM after 24 hrs by Rhodamine-123 staining-based flow cytometric analysis (reference value: 6%). The class given is functional.
Assay [7] is described as follows: Cell cycle arrest in human HL60 cells assessed as accumulation at S phase at 20 uM after 24 hrs by propidium iodide staining-based flow cytometry (reference value: 46.82%). Format: functional. The following applies: HL-60.
Assay [8] concerns HL-60. Kind of assay: Induction of apoptosis in human HL60 cells assessed as loss of mitochondrial membrane potential after 24 hrs by Rhodamine-123 staining-based flow cytometric analysis. Format: functional, cell-based.
Assay [9] can be described thus: Cell cycle arrest in human HL60 cells assessed as accumulation at G1 phase at 30 uM after 24 hrs by propidium iodide staining-based flow cytometry (reference value: 50.80%). To be noted: HL-60. Format: functional.
Assay [10] has as its system HL-60. Kind of assay: Induction of apoptosis in human HL60 cells at 10 uM after 24 hrs by propidium iodide staining-based flow cytometry (reference value: 1.49%). The class given is functional.
The test system of assay [11] is HL-60. Kind of assay: Induction of apoptosis in human HL60 cells at 20 uM after 24 hrs by propidium iodide staining-based flow cytometry (reference value: 1.49%). Format: functional.
For assay [12], the system named is HL-60. Kind of assay: Induction of apoptosis in human HL60 cells assessed as membrane blebbing at 20 to 30 uM after 24 hrs by fluorescent microscopy. The class given is functional, cell-based.
Assay [13] deals with HL-60. Kind of assay: Induction of apoptosis in human HL60 cells assessed as chromatin condensation at 20 to 30 uM after 24 hrs by fluorescent microscopy. The class given is functional, cell-based.
In assay [14] the test system is HL-60. Kind of assay: Induction of apoptosis in human HL60 cells at 30 uM after 24 hrs by propidium iodide staining-based flow cytometry (reference value: 1.49%). Format: functional.
In assay [15] the test system is HL-60. Kind of assay: Cytotoxicity against human HL60 cells by MTT assay. The class given is functional, cell-based. To be noted: TDE = time-dependent effect. The procedure, abridged:
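Cells grown in RPMI-1640 with 10% heat-inactivated FBS at 37 °C, 5% CO₂, seeded at 6000 cells/well and exposed to test material for 48 hr. DMSO vehicle kept below 1% final. MTT (2.5 mg/mL) added for 4 hr, formazan dissolved in DMSO, OD read at 540 nm (reference 620 nm). Growth calculated as treated vs untreated absorbance.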

Assay [16] concerns HL-60. Kind of assay: Induction of apoptosis in human HL60 cells assessed as nuclear fragmentation at 20 to 30 uM after 24 hrs by fluorescent microscopy. Format: functional, cell-based.
The subject of assay [17] is HL-60. Kind of assay: Induction of apoptosis in human HL60 cells assessed as loss of mitochondrial membrane potential at 30 uM after 24 hrs by Rhodamine-123 staining-based flow cytometric analysis (reference value: 6%). The class given is functional.
Assay [18] is described as follows: Cell cycle arrest in human HL60 cells assessed as accumulation at S phase at 10 uM after 24 hrs by propidium iodide staining-based flow cytometry (reference value: 46.82%). The class given is functional. To be noted: HL-60.
Assay [19] is described as follows: Cell cycle arrest in human HL60 cells assessed as accumulation at G2 phase at 30 uM after 24 hrs by propidium iodide staining-based flow cytometry (reference value: 2.39%). The class given is functional. To be noted: HL-60.
A short description of assay [20]: Cell cycle arrest in human HL60 cells assessed as accumulation at G2 phase at 20 uM after 24 hrs by propidium iodide staining-based flow cytometry (reference value: 2.39%). The class given is functional. To be noted: HL-60.
The nature of assay [21]: Cell cycle arrest in human HL60 cells assessed as accumulation at G2 phase at 10 uM after 24 hrs by propidium iodide staining-based flow cytometry (reference value: 2.39%). The class given is functional. To be noted: HL-60.
Assay [22] can be described thus: Cell cycle arrest in human HL60 cells assessed as accumulation at G1 phase at 10 uM after 24 hrs by propidium iodide staining-based flow cytometry (reference value: 50.80%). The class given is functional. The following applies: HL-60.
Assay [23] has as its system HL-60. Kind of assay: Induction of apoptosis in human HL60 cells assessed as loss of mitochondrial membrane potential at 10 uM after 24 hrs by Rhodamine-123 staining-based flow cytometric analysis (reference value: 6%). The class given is functional.
The nature of assay [24]: Cell cycle arrest in human HL60 cells assessed as accumulation at S phase at 30 uM after 24 hrs by propidium iodide staining-based flow cytometry (reference value: 46.82%). Format: functional. The following applies: HL-60.

The structures appear in SMILES notation. Active and inactive are the calls of the source. No cut-off for these calls is given here.

Regarding `OCc1ccccc1[Se][Se]c1ccccc1CO`, the IC50 (usually the midpoint of a concentration-inhibition curve) came out at 14 µM in assay [1]; 27 µM in [2]; 25 µM in the assay on HT-29; 28 µM in assay [3]; 16 µM in [4].

As for `Cc1cc(C)cc([Se][Se]c2cc(C)cc(C)c2)c1`, the IC50 was 23 µM in assay [1]; 33 µM in [2]; 36 µM in the assay on HT-29; 30 µM in [3]; 34 µM in [4].

Turning to `Oc1ccc([Se][Se]c2ccc(O)cc2)cc1`, the IC50 was 13 µM in [1]; 33 µM in [2]; 37 µM with HT-29; 29 µM in assay [3]; 27 µM in assay [4].

For the molecule `Cc1ccc([Se][Se]c2ccc(C)cc2)cc1`, the IC50 in [1] stood at 33 µM; in [2], 29 µM; in the assay with HT-29 it was 37 µM; in [3], 29 µM; in assay [4], 31 µM.

For `CCc1ccccc1[Se][Se]c1ccccc1CC`, the IC50 amounted to 28 µM in assay [1]; 42 µM in [2]; 56 µM in the assay with HT-29; 43 µM in assay [3]; 38 µM in assay [4].

With `COc1ccc([Se][Se]c2ccc(OC)cc2)cc1`, the IC50 amounted to 12 µM in [1]; 28 µM in [2]; 24 µM with HT-29; 27 µM in [3]; 26 µM in [4].

With `FC(F)(F)c1cc([Se][Se]c2cc(C(F)(F)F)cc(C(F)(F)F)c2)cc(C(F)(F)F)c1`, the IC50 in assay [1] was 8 µM; in [2] it was 24 µM; in the assay with HT-29, 21 µM; in [3], 13 µM; in assay [4], 20 µM. For the same molecule, the Activity in [5] is 50.8%; in the assay on HL-60 [6], 20%; in assay [7], 45.5%; in the assay with HL-60 [8], “Dose-dependent effect”; in assay [9], 46.1%; with HL-60 [10] it was 2.45%. For the same molecule, the Activity with HL-60 [11] was 5.65%; in the assay with HL-60 [14], 23.94%; with HL-60 [17], 58%; in assay [18], 48.4%; in assay [19], 0%; in assay [20], 3.78%. The Activity in assay [21] amounted to 1.93%; in [22], 49.7%; in the assay with HL-60 [23], 11%; in assay [24], 53.9%. Also, the result in the assay with HL-60 [12], in the assay on HL-60 [13] and with HL-60 [16] was Active. For the same molecule, the inhibition entry with HL-60 [15] was “tde”.

In the case of `c1ccc([Se][Se]c2ccccc2)cc1`, the IC50 in [1] came out at 32 µM; in [2] it was 38 µM; in the assay on HT-29 it was 31 µM; in [3], 42 µM; in assay [4], 38 µM.

As to `Oc1ccccc1[Se][Se]c1ccccc1O`, the IC50 in assay [1] was 14 µM; in the assay with HT-29, 23 µM; in [3], 25 µM; in assay [4], 21 µM.

For `c1ccc2c([Se][Se]c3cccc4ccccc34)cccc2c1`, the IC50 stood at 16 µM in assay [1]; 32 µM in assay [2]; 34 µM in the assay with HT-29; 40 µM in assay [3]; 25 µM in assay [4].

For `Cc1cccc(C)c1[Se][Se]c1c(C)cccc1C`, the IC50 in [1] came out at 27 µM; in assay [2], 40 µM; in the assay on HT-29 it was 35 µM; in assay [3], 33 µM; in assay [4], 39 µM.

Turning to `c1ccc([Se][Se]c2ccccn2)nc1`, the IC50 in assay [1] worked out at 28 µM; in assay [2], 29 µM; in the assay with HT-29, 30 µM; in assay [3], 26 µM; in assay [4], 27 µM.

Take `OCc1ccc([Se][Se]c2ccc(CO)cc2)cc1`: the half-maximal inhibitory concentration (IC50) came out at 11 µM in assay [1]; 30 µM in [2]; 27 µM in the assay on HT-29; 26 µM in assay [3]; 24 µM in assay [4].
